The subject of series [1] is BT-474. The series is described as follows: Induction of cell cycle arrest in human BT474 cells assessed as accumulation at G1 phase at 1 uM incubated for 12 hrs by propidium iodide staining based flow cytometry (reference value: 67%). The class given is functional.
In series [2] the test system is BT-474. The series can be described thus: Induction of cell cycle arrest in human BT474 cells assessed as accumulation at S phase at 0.01 uM incubated for 12 hrs by propidium iodide staining based flow cytometry (reference value: 19%). Type of series: functional.
Series [3] deals with Epidermal growth factor receptor (Homo sapiens, UniProt P00533). Conditions: A-431, 0.001 to 1 uM.
Series [4] is described as follows: Tmax in Beagle dog at 240 mg/kg, po dosed for 14 days by LC/MS/MS method. The class given is ADME, organism-based, Canis lupus familiaris. The conditions noted are these: in vivo. More on the design: dose 240 mg/kg, route oral. In outline: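 Beagle dogs (n = 6) given 240 mg/kg daily by oral gavage for 14 consecutive days. On days 1 and 14, blood taken predose and at 0.25–24 h post-dose. Plasma held at -20 °C, then quantified by validated LC/MS/MS. Tmax taken directly from the plasma concentration-time data.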

Molecules are shown by their SMILES.

For orientation: Tmax means the time from dosing to the highest level.

Chain of Epidermal growth factor receptor (P00533 whole entry): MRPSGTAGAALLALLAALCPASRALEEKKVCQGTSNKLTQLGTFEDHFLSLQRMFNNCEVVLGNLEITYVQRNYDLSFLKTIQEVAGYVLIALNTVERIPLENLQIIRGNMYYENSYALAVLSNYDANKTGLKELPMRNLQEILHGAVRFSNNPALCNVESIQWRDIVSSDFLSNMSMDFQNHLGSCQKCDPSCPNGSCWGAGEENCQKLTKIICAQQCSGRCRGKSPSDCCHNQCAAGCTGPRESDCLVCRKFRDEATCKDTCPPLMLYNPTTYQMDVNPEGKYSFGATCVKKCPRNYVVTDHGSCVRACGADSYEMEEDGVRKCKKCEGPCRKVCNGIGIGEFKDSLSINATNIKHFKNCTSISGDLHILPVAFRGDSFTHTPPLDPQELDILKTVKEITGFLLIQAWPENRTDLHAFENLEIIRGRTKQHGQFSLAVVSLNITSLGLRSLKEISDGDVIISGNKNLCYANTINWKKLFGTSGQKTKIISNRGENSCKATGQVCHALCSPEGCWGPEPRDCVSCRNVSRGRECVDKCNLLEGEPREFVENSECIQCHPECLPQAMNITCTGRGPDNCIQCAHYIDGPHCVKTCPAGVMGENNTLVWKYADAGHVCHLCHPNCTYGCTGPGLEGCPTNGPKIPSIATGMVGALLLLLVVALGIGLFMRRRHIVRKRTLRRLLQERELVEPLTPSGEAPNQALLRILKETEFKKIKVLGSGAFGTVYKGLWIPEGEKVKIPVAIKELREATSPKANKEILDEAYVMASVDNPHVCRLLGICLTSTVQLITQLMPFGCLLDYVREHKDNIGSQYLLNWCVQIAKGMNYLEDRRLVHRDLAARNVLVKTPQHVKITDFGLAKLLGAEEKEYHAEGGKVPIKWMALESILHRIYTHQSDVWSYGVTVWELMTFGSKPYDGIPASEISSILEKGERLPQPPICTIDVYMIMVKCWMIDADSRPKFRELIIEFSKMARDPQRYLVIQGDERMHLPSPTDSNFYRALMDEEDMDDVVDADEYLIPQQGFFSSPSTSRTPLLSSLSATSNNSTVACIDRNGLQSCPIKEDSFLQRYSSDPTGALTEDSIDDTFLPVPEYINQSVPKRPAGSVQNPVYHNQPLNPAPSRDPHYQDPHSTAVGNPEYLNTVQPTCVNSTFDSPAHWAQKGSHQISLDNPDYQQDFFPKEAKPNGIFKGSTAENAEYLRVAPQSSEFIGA

Regarding `CN(C)[C@H](CS(C)(=O)=O)c1ccc(-c2ccc3ncnc(Nc4ccc(OCc5cccc(F)c5)c(Cl)c4)c3c2)o1`, the Activity with BT-474 [1] turned out to be 82%; with BT-474 [2] it was 9%. For the same compound, the inhibition entry in series [3] is “Dose-dependent effect”. Besides, the Tmax in series [4] worked out at 4.5 h.

Source of the values: ChEMBL document CHEMBL3352165 (Eur J Med Chem, 2014).
